How the values were obtained:
[1] = target: Cannabinoid receptor 1 (Rattus norvegicus, UniProt P20272); assay: Displacement of [3H]CP-55940 from CB1 receptor in Sprague-Dawley rat brain membrane; assay type: cell membranes
[2] = target: T1, Cannabinoid receptor 2 (Homo sapiens, UniProt P34972); assay: Displacement of [3H]CP-55940 from human cloned CB2 receptor
[3] = Selectivity for human cloned CB2 receptor over Sprague Dawley rat brain membrane CB1 receptor
[4] = target: T1, Cannabinoid receptor 2; settings: CHO, 3 uM
[5] = target: T1, Cannabinoid receptor 2; assay: Agonist activity at human CB2 receptor expressed in CHO cells by [35S]GTP-gamma-S binding assay; assay type: functional, cell-based
How it was run: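 [35S]GTPγS binding on membranes of CHO cells stably expressing human CB2. 10 µg membrane protein was incubated 1.5 h at 30 °C in 50 mM Tris-HCl pH 7.4, 3 mM MgCl2, 0.2 mM EGTA, 100 mM NaCl, with 10 µM GDP, 0.1 nM [35S]GTPγS, 0.1% BSA and agonist over a concentration range. Nonspecific binding was set with 20 µM GTPγS. Filtration was followed by scintillation counting. EC50 came from nonlinear regression, 3-6 experiments in triplicate.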

[6] = target: T1, Cannabinoid receptor 2; assay: Agonist activity at human CB2 receptor expressed in CHO cells by [35S]GTP-gamma-S binding assay relative to CP-55940; assay type: functional, cell-based
How it was run: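 Same hCB2-CHO membrane [35S]GTPγS assay (10 µM GDP, 0.1 nM radioligand, 1.5 h, 30 °C). Net stimulation at each concentration was expressed as percent of that given by 3 µM CP-55,940, run as an internal standard in each experiment. Emax came from nonlinear regression of the concentration-effect curves, mean ± SEM of 3-6 experiments in triplicate.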

Sequence of Cannabinoid receptor 1 (P20272 whole entry): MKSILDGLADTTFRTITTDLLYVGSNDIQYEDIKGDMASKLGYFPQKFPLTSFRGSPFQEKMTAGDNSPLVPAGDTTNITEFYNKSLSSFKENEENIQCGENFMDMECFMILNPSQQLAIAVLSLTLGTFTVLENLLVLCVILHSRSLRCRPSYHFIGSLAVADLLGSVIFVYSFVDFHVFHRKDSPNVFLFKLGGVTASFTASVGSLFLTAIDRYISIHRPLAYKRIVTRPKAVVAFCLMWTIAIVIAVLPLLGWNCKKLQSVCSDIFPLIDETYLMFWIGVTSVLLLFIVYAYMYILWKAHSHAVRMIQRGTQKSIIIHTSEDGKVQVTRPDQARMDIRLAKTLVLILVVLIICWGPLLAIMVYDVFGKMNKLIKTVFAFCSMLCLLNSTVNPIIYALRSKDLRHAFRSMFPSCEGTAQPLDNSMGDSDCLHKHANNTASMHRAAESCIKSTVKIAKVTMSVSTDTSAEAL
T1 sequence (P34972 whole entry): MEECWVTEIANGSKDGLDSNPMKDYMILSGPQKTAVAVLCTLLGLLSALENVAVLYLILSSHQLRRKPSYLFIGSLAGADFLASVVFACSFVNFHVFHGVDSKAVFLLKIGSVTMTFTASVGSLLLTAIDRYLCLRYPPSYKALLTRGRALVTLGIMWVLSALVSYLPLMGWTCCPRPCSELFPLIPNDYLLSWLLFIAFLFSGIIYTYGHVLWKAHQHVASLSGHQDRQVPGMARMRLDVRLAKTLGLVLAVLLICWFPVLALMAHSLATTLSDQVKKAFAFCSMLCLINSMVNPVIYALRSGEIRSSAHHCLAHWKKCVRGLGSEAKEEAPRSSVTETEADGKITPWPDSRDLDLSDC

Compound	Ki [1]	Ki [2]	Ratio Ki [3]	Emax [4]	EC50 [5]	Emax [6]
CCCCCCC(C)(C)c1ccc([C@H]2CCC[C@@H](O)C2)c(O)c1	2.2 nM					
CCCCCC(C)(C)c1ccc([C@H]2CCC[C@@H](O)C2)cc1 (relative stereo)	2110 nM	460 nM	4.6			
CCCCCCC(C)(C)c1ccc([C@@H]2C[C@H](O)CC[C@H]2CCCO)cc1 (relative stereo)	547 nM	238 nM	2.3			
CC(C)(C)c1ccc([C@@H]2C[C@H](O)CC[C@H]2CCCO)cc1 (relative stereo)	> 10000 nM	> 10000 nM				
CCCCCCCC(C)(C)c1ccc([C@H]2CCC[C@@H](O)C2)cc1 (relative stereo)	786 nM	672 nM	1.2			
CCCCCC(C)(C)c1ccc([C@@H]2C[C@H](O)CC[C@H]2CCCO)cc1 (relative stereo)	308 nM	221 nM	1.4			
CCCC(C)(C)c1ccc([C@H]2CCC[C@@H](O)C2)cc1 (relative stereo)	> 10000 nM	2060 nM	> 4.9			
CCCCCCCCC(C)(C)c1ccc([C@@H]2C[C@H](O)CC[C@H]2CCCO)cc1 (relative stereo)	566 nM	421 nM	1.3			
CCCCCCC(C)(C)c1ccc([C@@H]2CCC[C@@H](O)C2)cc1 (relative stereo)	645 nM	178 nM	3.6			
CC(C)(C)c1ccc([C@H]2CCC[C@@H](O)C2)cc1 (relative stereo)	> 10000 nM	> 10000 nM				
CCCCCCCC(C)(C)c1ccc([C@@H]2C[C@H](O)CC[C@H]2CCCO)cc1 (relative stereo)	266 nM	173 nM	1.5			
CCCCCCCCC(C)(C)c1ccc([C@@H]2CCC[C@@H](O)C2)cc1 (relative stereo)	749 nM	1080 nM	0.7			
CCCCCCC(C)(C)c1ccc([C@@H]2C[C@H](O)CC[C@H]2CCCO)c(O)c1				85%		
CCC(C)(C)c1ccc([C@@H]2C[C@H](O)CC[C@H]2CCCO)cc1 (relative stereo)	> 10000 nM	1360 nM	> 7.3			
CCCCCCCCC(C)(C)c1ccc([C@H]2CCC[C@@H](O)C2)cc1 (relative stereo)	1710 nM	1120 nM	1.5			
CCCC(C)(C)c1ccc([C@@H]2C[C@H](O)CC[C@H]2CCCO)cc1 (relative stereo)	3800 nM	1780 nM	2.1			
CCCCCCCC(C)(C)c1ccc([C@@H]2CCC[C@@H](O)C2)cc1	193 nM	154 nM	1.3			
CCCCCC(C)(C)c1ccc([C@@H]2CCC[C@@H](O)C2)cc1 (relative stereo)	1030 nM	215 nM	4.8		39.6 nM	66%
CCCCC(C)(C)c1ccc([C@@H]2C[C@H](O)CC[C@H]2CCCO)cc1 (relative stereo)	579 nM	700 nM	0.8			
CCCCC(C)(C)c1ccc([C@H]2CCC[C@@H](O)C2)cc1 (relative stereo)	> 10000 nM	639 nM	> 16			
CCCC(C)(C)c1ccc([C@@H]2CCC[C@@H](O)C2)cc1 (relative stereo)	8630 nM	1510 nM	5.7			
CCCCC(C)(C)c1ccc([C@@H]2CCC[C@@H](O)C2)cc1 (relative stereo)	1730 nM	546 nM	3.2			
CC(C)(C)c1ccc([C@@H]2CCC[C@@H](O)C2)cc1 (relative stereo)	> 10000 nM	> 10000 nM				
CCCCCCC(C)(C)c1ccc([C@H]2CCC[C@@H](O)C2)cc1 (relative stereo)	2950 nM	231 nM	13			
CCC(C)(C)c1ccc([C@H]2CCC[C@@H](O)C2)cc1 (relative stereo)	> 10000 nM	3970 nM	> 2.5			
CCC(C)(C)c1ccc([C@@H]2CCC[C@@H](O)C2)cc1 (relative stereo)	> 10000 nM	3760 nM	> 2.7			

— ChEMBL document CHEMBL1144670, “Synthesis and pharmacology of 1-deoxy analogs of CP-47,497 and CP-55,940” (Bioorg Med Chem, 2008)
